By logD is commonly meant lipophilicity at a set pH, counting ionised and neutral species. A word on the half-life: it is how long it takes for the measured level to halve. What is called AUC is the area under the concentration-time curve, a measure of exposure. Usually Cmax stands for the peak of the concentration-time curve. Usually IC50 stands for the concentration at which inhibition is half-maximal.

Data set [1] has as its system SIINFEKL OVA-derived antigen presentation in HEK cells. Put plainly: Antigen presentation assay. It counts as cell-based. The settings on record: HEK cells where LSIINFEKL is endogenously produced, 24 h.
A short description of a further data set: LogD octanol/PBS pH 7.4. It counts as physicochemical.
The nature of another data set: Microsomal stability. The data set is classed as in vitro ADME, human. Conditions: for half-life at 1 µM: both, human, liver microsomes, pH 7.4; for HLM Cl: human liver microsomes. In general terms: Liver microsomes are vesicles of endoplasmic reticulum, rich in cytochrome P450 enzymes.
A further data set is described as follows: Stability in plasma. The data set is classed as in vitro ADME. Conditions: both, human.
The nature of data set [2]: Pharmacokinetics in mouse. The data set is classed as in vivo, mice. Summed up:
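Female mice received a single i.p. dose of 50 mg/kg. Derived parameters were elimination-phase half-life (T1/2 β, min), Cmax (μM), Tmax (min) and AUC extrapolated to infinity (AUC0‑∞, min μM).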

A further data set has as its target ERAP2 (Homo sapiens, UniProt Q6P179). Put plainly: ERAP2 activity assay using R-AMC substrate. It counts as biochemical.
Where [3] appears, read: female, CD-1, mouse, plasma, ip, 50 mg/kg.

Chain of ERAP2 (Q6P179 whole entry): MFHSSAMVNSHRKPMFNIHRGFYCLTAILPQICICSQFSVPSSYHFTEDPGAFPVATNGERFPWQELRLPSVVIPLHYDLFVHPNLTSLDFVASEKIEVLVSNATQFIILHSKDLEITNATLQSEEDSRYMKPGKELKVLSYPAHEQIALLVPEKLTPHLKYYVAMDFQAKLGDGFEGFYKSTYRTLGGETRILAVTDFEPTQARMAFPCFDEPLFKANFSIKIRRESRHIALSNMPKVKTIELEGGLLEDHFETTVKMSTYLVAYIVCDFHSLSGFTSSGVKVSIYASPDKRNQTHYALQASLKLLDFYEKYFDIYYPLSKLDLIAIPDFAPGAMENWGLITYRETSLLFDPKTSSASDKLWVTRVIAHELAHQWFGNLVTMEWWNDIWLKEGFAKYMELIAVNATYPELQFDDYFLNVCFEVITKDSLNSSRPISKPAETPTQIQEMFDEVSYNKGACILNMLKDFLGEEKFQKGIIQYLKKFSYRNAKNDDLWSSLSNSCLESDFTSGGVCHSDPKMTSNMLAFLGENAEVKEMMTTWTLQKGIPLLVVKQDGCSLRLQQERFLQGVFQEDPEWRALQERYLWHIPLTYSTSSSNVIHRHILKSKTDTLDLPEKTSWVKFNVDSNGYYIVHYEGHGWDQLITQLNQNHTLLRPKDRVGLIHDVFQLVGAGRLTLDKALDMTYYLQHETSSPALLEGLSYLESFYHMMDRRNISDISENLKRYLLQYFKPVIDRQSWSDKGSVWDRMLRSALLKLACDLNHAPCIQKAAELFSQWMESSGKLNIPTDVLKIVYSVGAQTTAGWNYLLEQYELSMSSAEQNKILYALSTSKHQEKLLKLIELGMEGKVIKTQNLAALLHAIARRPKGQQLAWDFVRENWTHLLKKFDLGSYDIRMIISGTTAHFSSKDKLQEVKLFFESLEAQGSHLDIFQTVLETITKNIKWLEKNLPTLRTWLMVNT

Take `COc1ccc(C[C@@H](C(=O)NO)n2cc(CNS(=O)(=O)c3ccc(-c4ccccc4)s3)nn2)cc1` [4 d]: the “effect on SIINFEKL antigen presentation” value in data set [1] is reported as “dose‐dependent effect”. The compound further had a logD at 2 h in the data set “LogD octanol/PBS pH 7.4” of 2.99. In “Microsomal stability”, the half-life at 1 µM is more than 0.667 h and the “HLM Cl” value is 50 µL/min/g. In the data set “Stability in plasma”, this compound came in with a half-life at 10 µM of more than 6 h. Also, in data set [2] (setting [3]), the AUC is 12.9 µM·h and the Cmax is 18 µM. For the same compound, in data set [2] (mice, 50 mg kg^−1, i. p.), the “tolerability of the dose” value is on record as “tolerated”.
In the case of `COc1ccc(C[C@@H](C(=O)NO)n2cc(CNS(=O)(=O)c3ccc(-c4ccccn4)s3)nn2)cc1` [4 e], the log distribution coefficient (logD) at 2 h in “LogD octanol/PBS pH 7.4” was 1.81. Besides, in “Microsomal stability”, the half-life at 1 µM was more than 0.667 h and the “HLM Cl” value came to 21 µL/min/g. In the data set “Stability in plasma”, this compound returned a half-life at 10 µM of more than 6 h.
For the compound `O=C(NO)[C@H](Cc1ccc(Oc2ccccc2)cc1)n1cc(CNS(=O)(=O)c2ccc(-c3ccccn3)s2)nn1` [4 f], in data set [1], the “effect on SIINFEKL antigen presentation” value is on record as “dose‐dependent effect”. In “LogD octanol/PBS pH 7.4”, this compound returned a logD at 2 h of 4.11. For the same compound, the half-life at 10 µM in “Stability in plasma” is more than 6 h.
For `O=C(NO)[C@@H](Cc1c[nH]c2ccccc12)n1cc(CNS(=O)(=O)c2ccc(-c3ccccc3)s2)nn1` [4 b], the inhibition at 100 µM on ERAP2 (read-out: %inh at 100 μM) is 43%. In addition, the “ERAP2 activity in words” value at ERAP2 (replacement of the phenol group by an indole) was “complete loss of activity”.
`O=C(C[C@@H](Cc1ccc2ccccc2c1)n1cc(CNS(=O)(=O)c2ccc(-c3ccccc3)s2)nn1)NO` [2 c] returned a 50% inhibitory concentration (IC50) against ERAP2 of 2290 nM.
Regarding `O=C(NO)[C@H](Cc1ccc(O)cc1)n1cc(CNS(=O)(=O)c2ccc(-c3ccccc3)s2)nn1` [4 a], the IC50 at ERAP2 turned out to be 760 nM.
As for `O=C(C[C@@H](Cc1c[nH]c2ccccc12)n1cc(CNS(=O)(=O)c2ccc(-c3ccccc3)s2)nn1)NO` [2 b], half-maximal inhibition against ERAP2 (IC50) was put at 12000 nM.

Source of the values: article PMC9558494 (Angewandte Chemie (International Ed. in English), 2022).
